Reference: the RNAGym collection of RNA variant scans (doi:10.1126/science.aae0568)
Fewer inactive variants are shown than the library holds.

B1: tRNA (parent)
chain: GUUCCGUUGGCGUAAUGGUAACGCGUCUCCCUCCUAAGGAGAAGACUGCGGGUUCGAGUCCCGUACGGAACG

Variants of: B1
Assay: yeast fitness relative to wild type (ratio to wild type); higher = fitter; tRNA-Arg(CCU), competitive growth, 37 C, YPD
Outline: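 Genotype frequency changes were the basis for Darwinian fitness relative to wild type. The frequencies came from 100-nucleotide paired-end sequencing of gene amplicons from the start population and each end population of pooled yeast strains with tRNA-Arg(CCU) gene variants at the native locus. Competition ran in YPD at 37°C for 24 hours in six replicates, genotypes needed ≥ 100 starting reads, and estimates < 0.5 were set to 0.5.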

First: GUUCCGUUGGCGUAGUGGUAACGCGUCUACCUCGUAAGGAGAAGACUGCGGGUUCGAGUCCCGUACGGAACG [A15G C29A C34G]
Second: GUUCCGUUGGCGUAGUGGUAACGCGACUCCCUCCUAAGGAGAAGGCUGCGGGUUCGAGUUCAGUACGGAACG [A15G U26A A45G C60U C62A]
The yeast fitness of the first is lower: ≤ 0.5 for the first, 0.562 for the second.

First: GUUCCGUUGGCGUAGUGGUAACGCGUCUCCCUCCUAAGGAGAAGAGUGCGGGUUCGAGUCCCGUACAGAACG [A15G C46G G67A]
Second: GUUCCGUUGGCGUAGUGGUAACGCGUCUCCCUCCUAAGGAGAAGACUGCGGGUUCGAAUCCUGUACGGCACG [A15G G58A C62U A69C]
The yeast fitness of the first is lower: 0.623 for the first, 0.685 for the second.

First: GUUCCGUUGGCGUAGUGGUAACGCGUCUCCCUCCUAAGGAGAAGACUGCGGGUUCGAGUCCCGUACAGCACG [A15G G67A A69C]
Second: GUUCCGUUGGCGUAGUGGUAACCCGUCUCCCUCCUAAGGAGAAAACUGCGGGUUCGAGUCCCGUACGGAACG [A15G G23C G44A]
The yeast fitness of the first is higher: 0.767 for the first, ≤ 0.5 for the second.

GUUCCGUUGGCGUAGUGAUAACGCGUCUCCCUCCUAAGGAGAAGACUGCGGGUACGAGUCCCGUACGGAACG [A15G G18A U54A] and GUUCCGUUGGCGUAGUGGUAACACGUCUCCCUCCUGAGGAGAAGACUGCGGGUUAGAGUCCCGUACGGAACG [A15G G23A A36G C55A] cannot be ordered by yeast fitness: ≤ 0.5 for the first, ≤ 0.5 for the second.

Compared with GUUCCGUUGGCGUAGUGGUAACGCGUCUUCCUCCUAAGGAGAAGACUGCGGGUUCGAGUCCCGUACGGAACG [A15G C29U], GUUCCGUUGGCGUAGUAGUAACGCGUCUCCCUUCUAAGGAGAAGACUGCGGGUUCGAGUCCCGUACGGAACG [A15G G17A C33U] is lower in yeast fitness: 0.952 for the first, ≤ 0.5 for the second.

First: GUUCCGUUGGCGUAGUGGUAACGCGUCUCGAUCCUAAGGAGAAGACUGCGGGUUCGAGUCCCGUAUGGAACG [A15G C30G C31A C66U]
Second: GUUCCGUUGGCGUAGUGGUAACGCGUCUCCCUCCUAAGGAGAAGACUGUGGGUUCGAGUCCCGUACGGAACG [A15G C49U]
The yeast fitness of the first is lower: ≤ 0.5 for the first, 1.07 for the second.

Going from GUUCCGUUGGCGUAGUGGUAACGCGUCUCCCUCCUAAGGAGAAGACUGCGGGUUCGAGUCACGUACGGUACG [A15G C61A A69U] to GUUCCGUUGGCGUAGUGGUAACGCGUCUCCCUCCUAAGGAGAAGAGUGCGGGUUCGAGUCGCGUGCGGAACG [A15G C46G C61G A65G], the yeast fitness rises from 0.643 to 0.756.

GUUCCGUUGGCGUAGUGGUAACGCGUCUCGCUCCUAAGCAGAAGACUGCGGGUUCGAGUCCCGUACGGAACG [A15G C30G G39C] and GUUCCGUUGGCGUAGUGGUAACGCGUCUCACUCCUAAGGAGAAGACUCCGGGUUCGAGUCCCGUACGGAACG [A15G C30A G48C] cannot be ordered by yeast fitness: ≤ 0.5 for the first, ≤ 0.5 for the second.

Compared with GUUCCGUUGGCGUAGUGGUAACGAGUCUCCCUCCUAAGGAGAAGACUGCGGGUUCGAGUCCCGUAUGGAACG [A15G C24A C66U], GUUCCGUUGGCGUAGUGGUAACGCGUCUCCCUCCUAAGGAAAAGACUGCGGGUUCGAGUCCCGUACGGAACG [A15G G41A] is higher in yeast fitness: ≤ 0.5 for the first, 0.854 for the second.

First: GUUCCGUUGGCGUAGUAGUAACGCGUCUCCCUCCUAAGGAGAAGACUGCGGGUUCGAGUCCCGUACGGCACG [A15G G17A A69C]
Second: GUUCCGUUGGCGUAGUGGUAACGCGUCUCCCUCCUAAGGAGAAGACUGUGGGUUCGAGUCUCGUACGGAACG [A15G C49U C61U]
The yeast fitness of the first is lower: 0.586 for the first, 0.672 for the second.

GUUCCGUUGGCGUAGGGGUAACGCGUCUCCCUCCUAAGAAGAAGCCUGCGGGUUCGAGUCACGUACGGAACG [A15G U16G G39A A45C C61A] and GUUCCGUUGGCGUAGUGGUAACGCGUCUCGCUCCUAAGGAGAAGACUGCGGGUUCGAGUCCCAUACGGAACG [A15G C30G G63A] cannot be ordered by yeast fitness: ≤ 0.5 for the first, ≤ 0.5 for the second.

First: GUUCCGUUGGCGUAGUGGUAACGCGUCUCCCUCCUAAGGAGAAGACUGCGGGUUCGAAUCCCGUACGCAACG [A15G G58A G68C]
Second: GUUCCGUUGGCGUAGUGGUAACGCGUCUCCCUUCUAAGGAGAAGACUGCAGGUUCGAGUCCCGUACGGAACG [A15G C33U G50A]
The yeast fitness of the first is higher: 0.596 for the first, ≤ 0.5 for the second.

Compared with GUUCCGUUGGCGUAGUGGUAACGCAUCUCCCUCCUAGGGAGAAGACUGCGGGUUCGAGUCCCGUACGGACCG [A15G G25A A37G A70C], GUUCCGUUGGCGUAGUGGUAACGAGUCUCCCUCGUAAGGAGAAGACUGCGGGUUCGAGUCCCGUUCGGAACG [A15G C24A C34G A65U] is lower in yeast fitness: 0.522 for the first, ≤ 0.5 for the second.

Compared with GUUCCGUUGGCGUAGUGGUAACGCGUCUCCCUCCUAAGGAGAAGACUGGGGGUUGGAGUCCCGUACGGAACG [A15G C49G C55G], GUUCCGUUGGCGUAGUGGUAACGCGUCUACCUCCUAAGGAGAAGACGGCGGGUACGAAUCCCGUACGGAACG [A15G C29A U47G U54A G58A] is lower in yeast fitness: 0.577 for the first, ≤ 0.5 for the second.

GUUCCGUUGGCGUAGUGGUAACGCGUCUCCCUCGUAAGGAGAAGAUUGCGGGUUCGAGUCCCGUACGGAACG [A15G C34G C46U] and GUUCCGUUGGCGUAGUGGUAACGCGUCUGCGUCCUACGGAGAAGACUGCGGGUUCGAGUCCCGUAAGGAACG [A15G C29G C31G A37C C66A] cannot be ordered by yeast fitness: ≤ 0.5 for the first, ≤ 0.5 for the second.

Going from GUUCCGUUGGCGUAGUGGUAACGCGUCUCCCUCCUAAGGAGAAGACUGCGGGUUCGACUCCGGUACGGAACG [A15G G58C C62G] to GUUCCGUUGGCGUAGUGGCAACGCGUCUCCCUCCUAUGGAGAAGACUGUGAGUUCGAGUCCCGUACGGAACG [A15G U19C A37U C49U G51A], the yeast fitness rises from ≤ 0.5 to 0.555.

Compared with GUUCCGUUGGCGUAGUGGUAACGCGUCUCCCUCCUAAGGAGAAGACUGAGGGUUCAAGUCCCGUACGGAACG [A15G C49A G56A], GUUCCGUUGGCGUAGUGGUAACGCGUCUCCGUCCUAAGGUGAAGACUGCGGGUUCGAGUGCCGUACAGAACG [A15G C31G A40U C60G G67A] is higher in yeast fitness: 0.506 for the first, 0.529 for the second.

Compared with GUUCCGUUGGCGUAGUGGUAACGCGGCUCUCUCCUAAGGAGAAGACUGCGUAUUCGAGUCCCGUACGGAACG [A15G U26G C30U G51U G52A], GUUCCGUUGGCGUAGUGGUAACGCGUCUCCCUCCUAAGGAGAAGACUGCGGGUUCGAGUGCCGUACGGCACG [A15G C60G A69C] is higher in yeast fitness: ≤ 0.5 for the first, 0.585 for the second.

First: GUUCCGUUGGCGUAGUGGUAACGCGUCUCUCUCCUAAGGAGAAGACUGCGGGUUUGAGUCCCGUACGGAACG [A15G C30U C55U]
Second: GUUCCGUUGGCGUAGUGGUAACGCGUCUCCCUCCUAAGCAGAAGACUGCGGGUUCGAGUCCCGUACGGCACG [A15G G39C A69C]
The yeast fitness of the first is lower: ≤ 0.5 for the first, 0.624 for the second.
